Assay [1] deals with T1, Adenosine receptor A1 (Rattus norvegicus) (UniProt P25099).
T1 sequence (whole entry): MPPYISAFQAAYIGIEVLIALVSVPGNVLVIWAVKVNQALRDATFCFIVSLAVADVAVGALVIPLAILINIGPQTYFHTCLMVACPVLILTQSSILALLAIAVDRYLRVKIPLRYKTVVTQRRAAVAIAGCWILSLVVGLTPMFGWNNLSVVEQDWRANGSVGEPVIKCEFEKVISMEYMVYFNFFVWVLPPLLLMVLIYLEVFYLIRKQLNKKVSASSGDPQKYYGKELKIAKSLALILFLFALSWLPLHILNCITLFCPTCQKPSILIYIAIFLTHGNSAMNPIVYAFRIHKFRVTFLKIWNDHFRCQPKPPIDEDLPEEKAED
The assay is described as follows: Antagonistic activity expressed as percent displacement of 0.4 nM of [3H]DPCPX from adenosine A1 receptors in rat brain cortex membranes at 10 uM. The format is functional, cell membranes. The note with it: Membrane. The method, boiled down: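 Rat brain cortex membranes (ADA-treated, 2 U/mL at 37 °C before storage; 30 μg/mL) incubated 1 h at 25 °C in 50 mM Tris/HCl pH 7.4 with 0.4 nM [3H]DPCPX and 10 μM compound. Nonspecific binding defined by 10 μM CPA. Result is percent displacement of radioligand; n = 3–5.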

The target of assay [2] is T1, Adenosine receptor A1 (Rattus norvegicus). The experiment in a line: Enhancing activity at 10 uM PD 81,723 (100%) at Adenosine A1 receptor in rat brain cortex membranes. The format is cell membranes. Put shortly:
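Rat brain cortex membranes (ADA-treated, 2 U/mL at 37 °C) preincubated 2.5 h with 0.5 nM [3H]CCPA. Dissociation then started with 100 μM CPA, with or without 10 μM test compound. Bound [3H]CCPA measured after 1 h.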

For another assay, the target named is T2, Adenosine receptor A1 (Rattus norvegicus, UniProt P25099).
T2 sequence (P25099 whole entry): T1 sequence (whole entry)
The assay is described as follows: Enhanced 0.5 nM [3H]CCPA dissociation from adenosine A1 receptor of rat brain cortex membranes compared to 100 uM CPA. The method, boiled down: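 Rat brain cortex membranes (ADA-treated, 2 U/mL at 37 °C) preincubated 2.5 h with 0.5 nM [3H]CCPA. Dissociation then started with 100 μM CPA, with or without 10 μM test compound. Bound [3H]CCPA measured after 1 h. Percent decrease in dissociation scaled between control (0%) and 10 μM PD 81,723 as reference (100%); n = 3.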

Consider `CCc1c(C)sc(N)c1C(=O)c1ccccc1`, for which, in assay [1], the Antagonism was 12.6%. The Enhancement in assay [2] is 31.4%.

Turning to `Nc1sc2c(c1C(=O)c1ccc(C(F)(F)F)cc1)CCCC2`, in assay [1], the Antagonism turned out to be 56.7%. Moreover, on Adenosine receptor A1, the EC50 was determined as 4.7 µM. Further, the Enhancement in assay [2] was found to be 131%.

In the case of `Nc1sc2c(c1C(=O)c1ccc(Cl)cc1)CCN(Cc1ccc(Cl)c(Cl)c1)C2`, the Antagonism in assay [1] worked out at 45.7%. Besides, on Adenosine receptor A1, the EC50 came out at 32 µM. The Enhancement in assay [2] stood at 106%.

Take `Cc1ccc(C(=O)c2c(N)sc3c2CCCC3)cc1`: the Antagonism in assay [1] worked out at 30.3%. Also, the EC50 at Adenosine receptor A1 worked out at 34.9 µM. In assay [2], the Enhancement was determined as 137%.

For `Nc1sc2c(c1C(=O)c1ccccc1)CCN(Cc1ccc(Cl)c(Cl)c1)C2`, the Antagonism in assay [1] stood at 4%. In addition, the Enhancement in assay [2] is 57%.

Consider `Nc1sc2c(c1C(=O)c1cccc(I)c1)CCCC2`, for which the Antagonism in assay [1] came out at 65.8%. Further, the Enhancement in assay [2] amounted to 113%.

In assay [1], `Nc1sc2c(c1C(=O)c1ccc(Cl)c(Cl)c1)CCN(Cc1ccccc1)C2` registered an Antagonism of 51%. Besides, the concentration for a half-maximal effect (EC50) on Adenosine receptor A1 was determined as 9.2 µM. Besides, in assay [2], the Enhancement was determined as 174%.

Consider `Nc1sc2c(c1C(=O)c1cccc(C(F)(F)F)c1)CCCC2`, for which, in assay [1], the Antagonism stood at 32.2%. Also, the EC50 on Adenosine receptor A1 stood at 6 µM. The Enhancement in assay [2] is 122%.

Regarding `Nc1sc2c(c1C(=O)c1ccc(C(=O)O)cc1)CCCC2`, in assay [2], the Enhancement was 28.6%.

Take `Nc1sc2c(c1C(=O)c1ccccc1)CCN(C(=O)c1ccccc1)C2`: in assay [1], the Antagonism is 71.8%. Further, the Enhancement in assay [2] came out at 13.8%.

`Nc1sc2c(c1C(=O)c1ccccc1)CCN(Cc1ccc(Cl)cc1)C2` returned an Antagonism in assay [1] of 52.2%. Also, the Enhancement in assay [2] was 69%.

`Cc1sc(N)c(C(=O)c2cccc(Cl)c2)c1C` registered an Antagonism in assay [1] of 18.7%. For the same compound, in assay [2], the Enhancement came to 80.3%.

With `CCc1c(C)sc(N)c1C(=O)c1ccc(Cl)cc1`, in assay [1], the Antagonism was 19.8%. Also, in assay [2], the Enhancement was 97.2%.

The compound `Nc1sc2c(c1C(=O)c1ccc(Cl)c(Cl)c1)CCCC2` yielded an Antagonism in assay [1] of 34.7%. At Adenosine receptor A1, the EC50 came out at 6.2 µM. Moreover, the Enhancement in assay [2] worked out at 151%.

Regarding `Nc1sc2c(c1C(=O)c1ccccc1)CCCC2`, the Antagonism in assay [1] came to 34.7%. Moreover, the Enhancement in assay [2] is 47.2%.

`Nc1sc2c(c1C(=O)c1ccc(I)cc1)CCCC2` gave an Antagonism in assay [1] of 64.4%. Moreover, the EC50 at Adenosine receptor A1 was found to be 4.5 µM. Besides, the Enhancement in assay [2] turned out to be 155%.

In assay [1], `Cc1sc(N)c(C(=O)c2ccccc2)c1C` displayed an Antagonism of 13.9%. Moreover, the Enhancement in assay [2] is 8%.

On to `Nc1sc2c(c1C(=O)c1ccc(Br)cc1)CCCC2`, for which the Antagonism in assay [1] is 41.6%. Also, the EC50 at Adenosine receptor A1 came out at 16.4 µM. Further, the Enhancement in assay [2] was found to be 128%.

In assay [1], `Nc1sc2c(c1C(=O)c1ccccc1)CCN(Cc1ccccc1)C2` yielded an Antagonism of 67.1%. The Enhancement in assay [2] was determined as 52.8%.

In assay [1], `Nc1sc2c(c1C(=O)c1ccccc1)CCN(Cc1cccc(Cl)c1)C2` gave an Antagonism of 80.1%. Also, at Adenosine receptor A1, the EC50 is 15.1 µM. Moreover, in assay [2], the Enhancement turned out to be 106%.

In turn, `Nc1sc2c(c1C(=O)c1cccc(Cl)c1)CCCC2` showed an Antagonism in assay [1] of 50.6%. The EC50 at Adenosine receptor A1 amounted to 10.5 µM. The Enhancement in assay [2] amounted to 92.7%.

In assay [1], `Nc1sc2c(c1C(=O)c1ccc(Cl)cc1)CCN(Cc1ccccc1)C2` had an Antagonism of 60.9%. For the same compound, the EC50 at Adenosine receptor A1 came out at 11.3 µM. In assay [2], the Enhancement is 132%.

In assay [1], `Nc1sc2c(c1C(=O)c1ccccc1Cl)CCCC2` registered an Antagonism of 35.1%. Further, in assay [2], the Enhancement is 72.5%.

`CCc1c(C)sc(N)c1C(=O)c1cccc(Cl)c1` gave an Antagonism in assay [1] of 22.3%. The Enhancement in assay [2] turned out to be 29.9%.

In assay [1], `Cc1sc(N)c(C(=O)c2cccc(C(F)(F)F)c2)c1C` yielded an Antagonism of 39.5%. Besides, the EC50 at Adenosine receptor A1 is 14.7 µM. Further, the Enhancement in assay [2] came out at 100%.

`CCc1c(C)sc(N)c1C(=O)c1cccc(C(F)(F)F)c1` had an Antagonism in assay [1] of 5.4%. Besides, in assay [2], the Enhancement amounted to 112%.

Consider `Nc1sc2c(c1C(=O)c1ccc([N+](=O)[O-])cc1)CCCC2`, for which, in assay [1], the Antagonism amounted to 19.5%. The Enhancement in assay [2] was found to be 33.9%.

Compound `COC(=O)c1ccc(C(=O)c2c(N)sc3c2CCCC3)cc1` returned an Antagonism in assay [1] of 28.9%. The Enhancement in assay [2] was found to be 43.9%.

`Cc1sc(N)c(C(=O)c2ccc(Cl)cc2)c1C` had an Antagonism in assay [1] of 41%. Also, the Enhancement in assay [2] was found to be 93.5%.

In assay [1], `Nc1sc2c(c1C(=O)c1ccc(Cl)cc1)CCCC2` [T-62] showed an Antagonism of 39.9%. Moreover, the EC50 at Adenosine receptor A1 came out at 6.8 µM. The Enhancement in assay [2] was 123%.

Values taken from ChEMBL document CHEMBL1132378, “Allosteric modulation of the adenosine A(1) receptor. Synthesis and biological evaluation of novel 2-amino-3-benzoylthiophenes as allosteric enhancers of agonist binding” (J Med Chem, 1999).
